Data as given in ChEMBL document CHEMBL1122007, “A comparison of the inhibition of growth of methotrexate-resistant and -sensitive leukemia cells in culture by triazines. Evidence for a new mechanism of cell resistance to methotrexate” (1982).

Each molecule was assayed on L5178Y (assay: Compound was tested in vitro for concentration required to decrease 50% growth rate of murine leukemia L5178Y/R cell culture).
Assay type: functional, Mus musculus
Outline: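 Seeded at 4.0-6.0 × 10^4 cells/mL in duplicate. Drug added 1:10, at least eight concentrations, for 48 h of continuous exposure under 5% CO2. Cells counted by Coulter counter. ID50 is the concentration that halves the growth rate (doubles the generation time), read from the dose-response curve.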

Point of comparison: `CC1(C)N=C(N)N=C(N)N1c1cccc(CSc2ccccc2)c1`, “Log 1/C” value 6.2. Against it:
- CCCCCCCCCOc1cccc(N2C(N)=NC(N)=NC2(C)C)c1 — higher, 6.57
- CC(C)c1cccc(OCc2cccc(N3C(N)=NC(N)=NC3(C)C)c2)c1 — lower, 5.87
- CC1(C)N=C(N)N=C(N)N1c1cccc(CNc2cc(C(N)=O)cc(C(N)=O)c2)c1 — lower, 3.79
- Cc1cccc(OCc2cccc(N3C(N)=NC(N)=NC3(C)C)c2)c1 — lower, 5.59
- CC1(C)N=C(N)N=C(N)N1c1cccc(COc2cccc(NC(N)=O)c2)c1 — lower, 4.74
- CC1(C)N=C(N)N=C(N)N1c1cccc(OCCOc2cccc(C(F)(F)F)c2)c1 — lower, 5.85
- CC(=O)Nc1cccc(OCc2cccc(N3C(N)=NC(N)=NC3(C)C)c2)c1 — lower, 4.95
- CC1(C)N=C(N)N=C(N)N1c1cccc([N+](=O)[O-])c1 — lower, 5.03
- CC1(C)N=C(N)N=C(N)N1c1cccc(C(O)c2ccccc2)c1 (configuration not stated) — lower, 4.17
- CC1(C)N=C(N)N=C(N)N1c1cccc(OCCOc2ccccc2)c1 — lower, 5.02
- CC1(C)N=C(N)N=C(N)N1c1cccc(F)c1 — lower, 5.24
- CC(C)(C)c1cccc(N2C(N)=NC(N)=NC2(C)C)c1 — within 0.2 log units, 6.03
- CC1(C)N=C(N)N=C(N)N1c1cccc(Br)c1 — lower, 5.9
- CC1(C)N=C(N)N=C(N)N1c1cccc(I)c1 — lower, 5.91
- CC1(C)N=C(N)N=C(N)N1c1cccc(OCc2ccc(Cl)c(Cl)c2)c1 — lower, 5.8
- CCCCCCCCCCCOc1cccc(N2C(N)=NC(N)=NC2(C)C)c1 — within 0.2 log units, 6.38
- CC1(C)N=C(N)N=C(N)N1c1cccc(COc2ccccc2)c1 — lower, 5.67
- CCc1cccc(OCc2cccc(N3C(N)=NC(N)=NC3(C)C)c2)c1 — lower, 5.74
- CC1(C)N=C(N)N=C(N)N1c1cccc(COc2cccc(C#N)c2)c1 — lower, 5.25
- CCCCCCCCCCCCOc1cccc(N2C(N)=NC(N)=NC2(C)C)c1 — within 0.2 log units, 6.24
- CCCCCCCCCCCCCOc1cccc(N2C(N)=NC(N)=NC2(C)C)c1 — higher, 6.52
- CCCCCCc1cccc(N2C(N)=NC(N)=NC2(C)C)c1 — within 0.2 log units, 6.39
- CC(C)(C)c1cccc(OCc2cccc(N3C(N)=NC(N)=NC3(C)C)c2)c1 — within 0.2 log units, 6.08
- CC1(C)N=C(N)N=C(N)N1c1cccc(COc2cccc(NC(=N)S)c2)c1 — lower, 4.01
- CCCCCCCCCCCCCCOc1cccc(N2C(N)=NC(N)=NC2(C)C)c1 — higher, 6.49
- CC1(C)N=C(N)N=C(N)N1c1cccc(COc2cccc(Cl)c2)c1 — lower, 5.93
- COc1cccc(OCc2cccc(N3C(N)=NC(N)=NC3(C)C)c2)c1 — lower, 5.36
- CC1(C)N=C(N)N=C(N)N1c1cccc(COc2cccc(CO)c2)c1 — lower, 4.77
- CN(C)C(=O)c1cccc(COc2ccc(N3C(N)=NC(N)=NC3(C)C)cc2Cl)c1 — lower, 5.4
- CC1(C)N=C(N)N=C(N)N1c1cccc(OCCCCOc2cccc(C(F)(F)F)c2)c1 — within 0.2 log units, 6.28
- CC(=O)c1cccc(N2C(N)=NC(N)=NC2(C)C)c1 — lower, 4.56
- CC1(C)N=C(N)N=C(N)N1c1cccc(OCCCCOc2ccccc2)c1 — lower, 5.3
- Cc1cccc(N2C(N)=NC(N)=NC2(C)C)c1 — lower, 4.97
- CC1(C)N=C(N)N=C(N)N1c1cccc(OCc2ccccc2)c1 — lower, 5.19
- CCCCOc1cccc(N2C(N)=NC(N)=NC2(C)C)c1 — lower, 5.95
- CN(Cc1cnc2nc(N)nc(N)c2n1)c1ccc(C(=O)N[C@@H](CCC(=O)O)C(=O)O)cc1 [METHOTREXATE] — lower, 2.9
